From ChEMBL document CHEMBL1671690, “Madurella mycetomatis is not susceptible to the echinocandin class of antifungal agents” (2010) come the findings set out here.

≈ marks a conversion by molar mass, not a printed value. Calls of active or inactive are those of the source. The rule behind the calls is not given here. Numbered stars: 1 amine (or outer) side, 2 acyl side, 3 side chain; on linkers, the order of the positions; unused ones are H or OH. Bridge positions count the residues as written; N and C are the ends. Square brackets hold non-standard residues; d marks the D form. Peptide text beside a SMILES is read from it. * marks the point of attachment. hTyr(3S-OH,4S-OH,3'-OSO3H) = N[C@H](C(=O)O)[C@H](O)[C@@H](O)c1ccc(O)c(OS(=O)(=O)O)c1; pTerphenylCO(4''-OnC5H11) = CCCCCOc1ccc(-c2ccc(-c3ccc(C(=O)*)cc3)cc2)cc1; Orn(4R-OH,5R-OH) = O=C([C@H](C[C@@H](O)[C@@H](O)N[*:3])N[*:1])[*:2]; hTyr(3S-OH,4S-OH) = N[C@H](C(=O)O)[C@H](O)[C@@H](O)c1ccc(O)cc1; Pro(3S-OH,4S-Me) = C[C@H]1CN[C@H](C(=O)O)[C@H]1O; X1 = CCCCCOc1ccc(-c2cc(-c3ccc(C(=O)*)cc3)no2)cc1; Gln(3R-OH) = NC(=O)C[C@@H](O)[C@H](N)C(=O)O; Hyp = O=C(O)[C@@H]1C[C@@H](O)CN1 A value given as a limit tells only on which side of the number the result lay.

Test [1] in a line: Antifungal activity against Madurella mycetomatis isolate 31 by XTT assay. Type of test: functional. An outline of the steps:
(§1)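 Ketoconazole, caspofungin and anidulafungin diluted in DMSO, micafungin in normal saline. Viability read by XTT reduction. MIC is the first concentration giving >80% spectrophotometric reduction. Done independently in triplicate.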
(Tetrazolium assays rely on reduction of a dye to a coloured formazan, in cell work by metabolically active cells.)

Test [2] in a line: Antifungal activity against Madurella mycetomatis isolate 35 by XTT assay. The class given is functional. The essentials: as §1
Test [3] is described as follows: Antifungal activity against Madurella mycetomatis isolate 36 by XTT assay. Type of test: functional. The essentials:
as §1

Test [4] in a line: Antifungal activity against Madurella mycetomatis isolate 39 by XTT assay. The class given is functional. The essentials: as §1
Test [5] in a line: Antifungal activity against Madurella mycetomatis isolate 41 by XTT assay. The class given is functional. The essentials:
as §1

Test [6] can be described thus: Antifungal activity against Madurella mycetomatis isolate 43 by XTT assay. The class given is functional. The essentials: as §1
Test [7] is described as follows: Antifungal activity against Madurella mycetomatis isolate 45 by XTT assay. The class given is functional. An outline of the steps:
as §1

Test [8] in a line: Antifungal activity against Madurella mycetomatis isolate 46 by XTT assay. Type of test: functional. An outline of the steps:
as §1

A short description of test [9]: Antifungal activity against Madurella mycetomatis isolate 49 by XTT assay. The class given is functional. The essentials: as §1
The nature of test [10]: Antifungal activity against Madurella mycetomatis isolate 50 by XTT assay. The class given is functional. The essentials: as §1
A short description of test [11]: Antifungal activity against Madurella mycetomatis isolate 52 by XTT assay. The class given is functional. The essentials: as §1
A short description of test [12]: Antifungal activity against Madurella mycetomatis isolate 54 by XTT assay. The class given is functional. The essentials: as §1
Test [13] can be described thus: Antifungal activity against Madurella mycetomatis isolate 55 by XTT assay. Type of test: functional. The essentials: as §1
The nature of test [14]: Antifungal activity against Madurella mycetomatis isolate 64 by XTT assay. Type of test: functional. The essentials: as §1
The nature of test [15]: Antifungal activity against Madurella mycetomatis isolate 68 by XTT assay. The class given is functional. The essentials:
as §1

The nature of test [16]: Antifungal activity against Madurella mycetomatis isolate 73 by XTT assay. Type of test: functional. An outline of the steps: as §1
A short description of test [17]: Antifungal activity against Madurella mycetomatis isolate 83 by XTT assay. The class given is functional. An outline of the steps:
as §1

Test [18] deals with Aspergillus fumigatus. The test is described as follows: Antifungal activity against Aspergillus fumigatus ATCC 204305 by XTT assay. The class given is functional. As to conditions: for minimal effective concentration: read-out: MEC. An outline of the steps:
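XTT viability assay in RPMI, run independently in triplicate, with a conidial inoculum. Twofold dilutions from 0.007 to 128 mg/liter for echinocandins and 0.016 to 16 mg/liter for KTZ. Drugs dissolved in DMSO, except micafungin in normal saline. MIC is the first concentration giving more than 80% spectrophotometric reduction. MEC is the first concentration with altered growth.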

For test [19], the system named is Madurella mycetomatis. The test is described as follows: Inhibition of beta-1,3-D-glucan synthesis in Madurella mycetomatis isolate 55 after 7 days by […] assay. Type of test: functional. The essentials: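 A hyphal suspension in RPMI was exposed to drug in tubes for 7 days at 37°C. Mycelium was freeze-dried, taken up in 1 M NaOH, probe-sonicated for 15 s and held at 52°C for 30 min. Glucan was measured by aniline blue fluorescence with curdlan as standard, then scaled to viable cells from XTT relative to growth control. Results are means with standard deviation.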

Test [20] concerns Aspergillus fumigatus. Kind of test: Inhibition of beta-1,3-D-glucan synthesis in Aspergillus fumigatus ATCC 204305 after 48 hrs by […] assay. The class given is functional, organism-based. The essentials:
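A conidial suspension in RPMI was exposed to drug in tubes for 48 h. Mycelium was freeze-dried, taken up in 1 M NaOH, probe-sonicated for 15 s and held at 52°C for 30 min. Glucan was measured by aniline blue fluorescence with curdlan as standard, then corrected to viable cells by XTT. Results are means with standard deviation.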

Take `CC(=O)N1CCN(c2ccc(OCC3COC(Cn4ccnc4)(c4ccc(Cl)cc4Cl)O3)cc2)CC1` (configuration not stated): the minimum inhibitory concentration (MIC) (commonly the least concentration at which growth counts as inhibited) turned out to be 0.063 µg/mL (≈ 0.119 µM) in test [1]; 1 µg/mL (≈ 1.88 µM) in test [2]; 0.063 µg/mL (≈ 0.119 µM) in [3]; 0.031 µg/mL (≈ 0.0583 µM) in [4]; 0.125 µg/mL (≈ 0.235 µM) in test [5]; 0.063 µg/mL (≈ 0.119 µM) in test [6]. In addition, the MIC is 0.25 µg/mL (≈ 0.47 µM) in [7]; 0.016 µg/mL (≈ 0.0301 µM) in [8]; 0.031 µg/mL (≈ 0.0583 µM) in test [9]; 0.063 µg/mL (≈ 0.119 µM) in [10]; 0.25 µg/mL (≈ 0.47 µM) in test [11]; 0.031 µg/mL (≈ 0.0583 µM) in test [12]. Moreover, the minimum inhibitory concentration (MIC) in test [13] came out at 0.25 µg/mL (≈ 0.47 µM); in [14], 0.063 µg/mL (≈ 0.119 µM); in test [15], 0.125 µg/mL (≈ 0.235 µM); in test [16], 0.063 µg/mL (≈ 0.119 µM); in [17] it was 0.125 µg/mL (≈ 0.235 µM).
`CCCCCOc1ccc(-c2ccc(-c3ccc(C(=O)N[C@H]4C[C@@H](O)[C@@H](O)NC(=O)[C@@H]5[C@@H](O)[C@@H](C)CN5C(=O)[C@H]([C@@H](C)O)NC(=O)[C@H]([C@H](O)[C@@H](O)c5ccc(O)cc5)NC(=O)[C@@H]5C[C@@H](O)CN5C(=O)[C@H]([C@@H](C)O)NC4=O)cc3)cc2)cc1` [ANIDULAFUNGIN] ({pTerphenylCO(4''-OnC5H11)}-[Orn(4R-OH,5R-OH)]T[Hyp][hTyr(3S-OH,4S-OH)]T[Pro(3S-OH,4S-Me)]; lactam 1-C): the MIC in test [1] is greater than 128 µg/mL; in test [2], greater than 128 µg/mL; in test [3] it was greater than 128 µg/mL; in test [4] it was greater than 128 µg/mL; in [5], 0.5 µg/mL (≈ 0.438 µM); in [6], greater than 128 µg/mL. Also, the minimal inhibitory concentration (MIC) in test [7], in test [8], in test [9], in test [10], in test [11] and in test [12] was greater than 128 µg/mL throughout. Moreover, the MIC in test [13], in test [14], in [15], in test [16], in test [17] and in [18] was greater than 128 µg/mL throughout. For the same molecule, the minimal effective concentration in test [18] was less than 0.007 µg/mL. Also, the inhibition entry in test [19] and in [20] was “inactive” in each case.
Take `CC[C@H](C)C[C@H](C)CCCCCCCCC(=O)N[C@H]1C[C@@H](O)[C@@H](NCCN)NC(=O)[C@@H]2[C@@H](O)CCN2C(=O)[C@H]([C@H](O)CCN)NC(=O)[C@H]([C@H](O)[C@@H](O)c2ccc(O)cc2)NC(=O)[C@@H]2C[C@@H](O)CN2C(=O)[C@H]([C@@H](C)O)NC1=O` [CASPOFUNGIN]: the minimum inhibitory concentration (MIC) in test [1] was 64 µg/mL (≈ 58.5 µM); in test [2] it was 128 µg/mL (≈ 117 µM); in test [3] it was 128 µg/mL (≈ 117 µM); in test [4], 64 µg/mL (≈ 58.5 µM); in [5], 16 µg/mL (≈ 14.6 µM); in test [6], 128 µg/mL (≈ 117 µM). Besides, the MIC in test [7] was 64 µg/mL (≈ 58.5 µM); in [8], 64 µg/mL (≈ 58.5 µM); in test [9], 32 µg/mL (≈ 29.3 µM); in [10] it was 128 µg/mL (≈ 117 µM); in test [11] it was 128 µg/mL (≈ 117 µM); in test [12] it was 64 µg/mL (≈ 58.5 µM). For the same molecule, the minimum inhibitory concentration (MIC) turned out to be 128 µg/mL (≈ 117 µM) in test [13]; 64 µg/mL (≈ 58.5 µM) in [14]; 64 µg/mL (≈ 58.5 µM) in [15]; 64 µg/mL (≈ 58.5 µM) in test [16]; 128 µg/mL (≈ 117 µM) in test [17]; 128 µg/mL (≈ 117 µM) in [18]. Also, the minimal effective concentration in test [18] was 0.125 µg/mL. For the same molecule, the inhibition result in test [19] was “inactive”.
As for `CCCCCOc1ccc(-c2cc(-c3ccc(C(=O)N[C@H]4C[C@@H](O)[C@@H](O)NC(=O)[C@@H]5[C@@H](O)[C@@H](C)CN5C(=O)[C@H]([C@H](O)CC(N)=O)NC(=O)[C@H]([C@H](O)[C@@H](O)c5ccc(O)c(OS(=O)(=O)O)c5)NC(=O)[C@@H]5C[C@@H](O)CN5C(=O)[C@H]([C@@H](C)O)NC4=O)cc3)no2)cc1` [MICAFUNGIN] (X1-[Orn(4R-OH,5R-OH)]T[Hyp][hTyr(3S-OH,4S-OH,3'-OSO3H)][Gln(3R-OH)][Pro(3S-OH,4S-Me)]; lactam 1-C), the MIC in test [1] was greater than 128 µg/mL; in [2] it was greater than 128 µg/mL; in test [3] it was greater than 128 µg/mL; in test [4], greater than 128 µg/mL; in [5], 8 µg/mL (≈ 6.3 µM); in test [6] it was 128 µg/mL (≈ 101 µM). Also, the MIC in test [7], in test [8], in [9], in [10], in [11] and in test [12] was greater than 128 µg/mL each time. The minimal inhibitory concentration (MIC) in [13] is greater than 128 µg/mL; in test [14], greater than 128 µg/mL; in test [15], greater than 128 µg/mL; in [16], greater than 128 µg/mL; in test [17], 128 µg/mL (≈ 101 µM). In addition, the inhibition entry in test [19] and in test [20] was “inactive” each time.
